According to ChEMBL document CHEMBL4152319, “5-Hydroxypyrido[2,3-b]pyrazin-6(5H)-one derivatives as novel dual inhibitors of HIV-1 reverse transcriptase-associated ribonuclease H and integrase” (Eur J Med Chem, 2018):

Legend:
[1] = biological target: Human immunodeficiency virus type 1 reverse transcriptase (Human immunodeficiency virus 1, UniProt Q72547); assay: Inhibition of HIV-1 BH10 reverse transcriptase RNase H activity expressed in Escherichia coli using [32P]-labeled template primer 31Trna/21P as substrate pretreated for 5 mins followed by substrate addition by polyacrylamide gel electrophoresis method
Procedure, shortened: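 Wild-type HIV-1 BH10 RT (20-40 nM) was preincubated with compound for 5 min at 37 °C in 50 mM Tris-HCl pH 8.0, 50 mM NaCl, 5 mM MgCl2, 5% DMSO. Reaction was started with 25 nM 5'-32P-labeled 31Trna/21P and run 20 s at 37 °C. Cleavage products were resolved on denaturing PAGE and quantified by phosphorimaging. IC50 came from dose-response curves over 0.2-100 μM.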

[2] = biological target: Human immunodeficiency virus type 1 integrase (Human immunodeficiency virus 1, UniProt Q7ZJM1); assay: Inhibition of recombinant HIV1 integrase strand transfer activity using biotin-labeled double-stranded HIV-1 LTR U5 donor DNA substrate pretreated for 5 mins followed by substrate addition and measured after 30 mins by ELISA
Human immunodeficiency virus type 1 integrase, sequence (Q7ZJM1 whole entry): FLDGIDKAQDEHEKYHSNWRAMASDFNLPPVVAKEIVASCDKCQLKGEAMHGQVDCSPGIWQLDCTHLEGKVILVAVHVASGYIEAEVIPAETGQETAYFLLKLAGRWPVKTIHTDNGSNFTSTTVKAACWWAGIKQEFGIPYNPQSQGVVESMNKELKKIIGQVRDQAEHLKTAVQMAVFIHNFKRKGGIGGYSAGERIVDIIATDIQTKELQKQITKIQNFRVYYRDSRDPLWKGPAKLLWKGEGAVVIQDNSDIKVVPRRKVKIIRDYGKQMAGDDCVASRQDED

[3] = system: Human immunodeficiency virus 1; assay: Antiviral activity against Human immunodeficiency virus 1 3B infected in MT4 cells assessed as protection against virus-induced cytopathic effect measured 5 days post infection by MTT assay; format: functional, organism-based; settings: MT4, 120 h
Procedure, shortened: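 MT-4 cells resuspended at 6×10^5 cells/mL, infected with HIV-1 IIIB at 100-300 CCID50. Serial five-fold compound dilutions were run in triplicate wells. Viability was read by MTT reduction at 540 and 690 nm five days after infection, using the median OD of two or three wells. EC50 is the concentration giving 50% protection from viral cytopathicity.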

[4] = system: Human immunodeficiency virus 1; assay: Selectivity ratio of IC50 for HIV-1 BH10 reverse transcriptase RNase H activity to IC50 for recombinant HIV1 integrase strand transfer activity
Procedure, shortened: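 Ratio of RNase H IC50 to IN IC50. The RNase H IC50 came from the gel-based cleavage assay. The IN IC50 came from an ELISA strand-transfer assay: biotinylated LTR U5 donor DNA on streptavidin plates, full-length recombinant IN added, compound for 5 min at room temperature, then target DNA for 30 min at 37 °C. Products were detected with HRP antibody, TMB and A450.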

[5] = Cytotoxicity against human MT4 cells after 5 days by MTT assay; format: cell-based
Procedure, shortened: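 Mock-infected MT-4 cells at 6×10^5 cells/mL were set up in triplicate wells alongside the infected series, with serial five-fold compound dilutions. Viability was measured by MTT at 540 and 690 nm after five days, using the median OD of two or three wells. CC50 is the concentration reducing viability of mock-infected cells by 50%.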

IC50 [1] [µM]	IC50 [2] [µM]	Ratio IC50 [4]	SMILES	EC50 [3] [µM]	CC50 at 120 h [5] [µM]
3.24	1.49	2.17	COC(=O)c1c(Nc2ccc(-c3cncnc3)cc2)c2nccnc2n(O)c1=O	> 8.04	8.04
4.72	0.22	21.4	COC(=O)c1c(Nc2cccc(-c3ccc(OC)c(OC)c3)c2)c2nccnc2n(O)c1=O	> 1.32	1.32
5.11	6.74	0.76	COC(=O)c1c(Nc2ccc3ccccc3c2)c2nccnc2n(O)c1=O	> 7.15	7.15
5.9	> 25		COC(=O)c1c(Nc2ccc(-c3ccc(OC)c(OC)c3)cc2)c2nccnc2n(O)c1=O	> 1.47	1.47
1.85	10.8	0.17	COC(=O)c1c(Nc2cccc(-c3cncnc3)c2)c2nccnc2n(O)c1=O	> 5.89	5.89
4.02	0.25	16.1	COC(=O)c1c(Nc2cccc(-c3cccc(C#N)c3)c2)c2nccnc2n(O)c1=O	> 1.16	1.16
1.77	1.18	1.5	COC(=O)c1c(Nc2ccc(-c3ccc(C#N)cc3)cc2)c2nccnc2n(O)c1=O	> 0.34	0.34
4.3	> 25		COC(=O)c1c(Nc2cccc3ccccc23)c2nccnc2n(O)c1=O	> 1.38	1.38
13.3	> 25		COC(=O)c1c(Nc2ccc(-c3cccc(C#N)c3)cc2)c2nccnc2n(O)c1=O	> 5.68	5.68
			Cc1nnc(C(=O)NC(C)(C)c2nc(C(=O)NCc3ccc(F)cc3)c(O)c(=O)n2C)o1	0.0117	> 56.2
5.56	22.8	0.24	COC(=O)c1c(Nc2cccc(-c3ccc(C#N)cc3)c2)c2nccnc2n(O)c1=O	> 1.19	1.19
5.25	> 25		COC(=O)c1c(Nc2ccc(-c3ccccc3)cc2)c2nccnc2n(O)c1=O	> 7	7
2.5			CC(C)c1ccc(O)c(=O)c(O)c1 [BETA-THUJAPLICINOL]		
